The target in assay [1] is T1, Prostaglandin E synthase (Homo sapiens) (UniProt O14684).
T1 sequence (whole entry): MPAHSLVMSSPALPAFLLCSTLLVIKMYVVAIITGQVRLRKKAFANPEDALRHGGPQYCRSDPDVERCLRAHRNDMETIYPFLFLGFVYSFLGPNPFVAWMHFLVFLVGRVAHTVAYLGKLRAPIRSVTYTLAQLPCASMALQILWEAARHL
The experiment in a line: Inhibition of microsomal PGES1 isolated from IL-1beta-stimulated human A549 cells assessed as residual activity at 10 uM preincubated for 15 mins followed by substrate addition measured after 1 min by RP-HPLC analysis relative to control. Type of assay: cell-free. Put shortly:
(§1)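 Enzyme source: microsomes from A549 cells, cultured 16 h at 37 °C and 5% CO2, then given fresh medium and induced with IL-1β (1 ng/mL) for 72 h. Microsomes were prepared by sonication and centrifugation at 174000g. Membranes in 0.1 M potassium phosphate pH 7.4 with 2.5 mM GSH were preincubated with compound or DMSO vehicle for 15 min at 4 °C. PGH2 (20 μM final) was added and the reaction ran 1 min at 4 °C. It was stopped with FeCl2/citric acid containing 11β-PGE2 as internal standard. PGE2 was measured by SPE and RP-HPLC; n = 3–4, mean + SEM.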

Assay [2] has as its target T2, Prostaglandin G/H synthase 1 (Ovis aries, UniProt P05979).
T2 sequence (P05979 whole entry): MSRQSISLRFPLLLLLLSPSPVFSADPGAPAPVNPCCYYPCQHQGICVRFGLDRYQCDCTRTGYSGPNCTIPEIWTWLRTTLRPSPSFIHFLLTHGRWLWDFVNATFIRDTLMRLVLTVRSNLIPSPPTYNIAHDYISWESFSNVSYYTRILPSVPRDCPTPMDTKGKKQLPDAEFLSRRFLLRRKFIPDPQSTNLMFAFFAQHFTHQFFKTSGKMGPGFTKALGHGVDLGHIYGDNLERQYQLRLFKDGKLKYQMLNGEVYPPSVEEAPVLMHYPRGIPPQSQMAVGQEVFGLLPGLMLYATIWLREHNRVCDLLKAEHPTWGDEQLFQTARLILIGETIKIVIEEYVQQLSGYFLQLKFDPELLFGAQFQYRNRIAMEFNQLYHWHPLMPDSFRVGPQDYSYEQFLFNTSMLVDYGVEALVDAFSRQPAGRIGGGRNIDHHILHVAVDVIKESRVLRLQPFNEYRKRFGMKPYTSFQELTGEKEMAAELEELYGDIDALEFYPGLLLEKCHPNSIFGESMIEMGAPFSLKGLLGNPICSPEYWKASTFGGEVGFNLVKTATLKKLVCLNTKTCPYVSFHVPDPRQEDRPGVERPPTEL
As to the kind of experiment: Inhibition of ovine COX-1 using arachidonic acid as substrate preincubated for 5 mins followed by substrate addition measured after 5 mins by HPLC analysis.

Assay [3] has as its target T3, Prostaglandin G/H synthase 2 (Homo sapiens, UniProt P35354).
T3 sequence (P35354 whole entry): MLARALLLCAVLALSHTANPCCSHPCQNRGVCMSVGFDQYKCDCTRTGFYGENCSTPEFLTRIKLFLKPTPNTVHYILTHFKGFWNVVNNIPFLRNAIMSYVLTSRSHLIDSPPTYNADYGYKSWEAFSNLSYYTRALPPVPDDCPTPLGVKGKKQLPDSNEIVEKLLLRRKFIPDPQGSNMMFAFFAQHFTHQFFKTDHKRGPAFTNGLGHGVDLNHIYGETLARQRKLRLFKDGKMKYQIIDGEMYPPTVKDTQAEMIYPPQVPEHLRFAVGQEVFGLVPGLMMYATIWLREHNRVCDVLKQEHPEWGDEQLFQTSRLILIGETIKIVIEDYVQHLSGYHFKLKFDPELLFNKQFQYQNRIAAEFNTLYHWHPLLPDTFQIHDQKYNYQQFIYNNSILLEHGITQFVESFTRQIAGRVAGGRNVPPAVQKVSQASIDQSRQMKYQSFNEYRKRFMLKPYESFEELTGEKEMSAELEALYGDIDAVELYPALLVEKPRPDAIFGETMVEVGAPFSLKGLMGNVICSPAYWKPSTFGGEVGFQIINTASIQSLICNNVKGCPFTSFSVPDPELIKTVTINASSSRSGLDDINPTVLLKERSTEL
As to the kind of experiment: Inhibition of human recombinant COX-2 using arachidonic acid as substrate preincubated for 5 mins followed by substrate addition measured after 5 mins by HPLC analysis.

Assay [4] has as its target T4, Prostaglandin G/H synthase 1 (Ovis aries) (UniProt P05979).
T4 sequence (whole entry): T2 sequence (P05979 whole entry)
As to the kind of experiment: Inhibition of ovine COX-1 using arachidonic acid as substrate assessed as residual activity at 10 uM preincubated for 5 mins followed by substrate addition measured after 5 mins by HPLC analysis relative to control.

For another assay, the target named is T5, Prostaglandin E synthase (Homo sapiens, UniProt O14684).
T5 sequence (O14684 whole entry): T1 sequence (whole entry)
The experiment in a line: Inhibition of microsomal PGES1 isolated from IL-1beta-stimulated human A549 cells preincubated for 15 mins followed by substrate addition measured after 1 min by RP-HPLC analysis. Format: cell-free. The method in brief: as §1

For the next assay, the system named is SK-N-SH. As to the kind of experiment: Cytotoxicity against human SK-N-SH cells after 48 hrs by MTT assay. Type of assay: functional, cell-based. (Tetrazolium dyes change colour on reduction, which living cells bring about.)
Assay [5] is described as follows: Cytotoxicity against human NB39 cells after 48 hrs by MTT assay. Type of assay: functional, cell-based. Conditions: NB39, 48 h.
The nature of assay [6]: Cytotoxicity against human IMR32 cells after 48 hrs by MTT assay. Type of assay: functional, cell-based. Conditions: IMR-32, 48 h.
For assay [7], the target named is T2, Prostaglandin G/H synthase 1. The experiment in a line: Inhibition of ovine COX-1 using arachidonic acid as substrate assessed as PGE2 formation after 2 mins by LC-MS/MS analysis.
Assay [8] has as its target T3, Prostaglandin G/H synthase 2. As to the kind of experiment: Inhibition of human COX-2 using arachidonic acid as substrate assessed as PGE2 formation after 2 mins by LC-MS/MS analysis.

As to `CC(C)[C@@H]1CC[C@]2(C)[C@H](C(=O)C=C3[C@@H]4[C@@H](C)[C@H](C)CC[C@]4(C)CC[C@]32C)[C@@]1(C)CCC(=O)O`, the figures for the Activity in [1] and in [4] were 21.6% and 64.8%, respectively. Also, the 50% inhibitory concentration (IC50) in [2] is over 10 µM; in assay [3], over 10 µM; against Prostaglandin E synthase, 1 µM.

Turning to `CC(C)=CCC[C@H](C(=O)O)[C@@H]1CC[C@]2(C)C3=C(CC[C@@]12C)[C@@]1(C)CC[C@@H](O)C(C)(C)[C@@H]1CC3`, the values for the Activity in assay [1] and in [4] were 3.5% and 81.9%, respectively. Moreover, the values for the 50% inhibitory concentration (IC50) (in [2]; against Prostaglandin E synthase) were over 10 µM and 1.1 µM, respectively.

Regarding `C=C(C)[C@@H]1CC[C@]2(C)CC[C@]3(C)[C@H](CC[C@@H]4[C@@]5(C)CC[C@H](OC(C)=O)[C@](C)(C(=O)O)[C@@H]5CC[C@]43C)[C@@H]12`, in assay [1], the Activity came to 51.4%. In addition, the IC50 with SK-N-SH amounted to 4.1 µM; in [5] it was 4.1 µM; in assay [6] it was 4.1 µM; against Prostaglandin E synthase, 10 µM.

As to `C=C(C)[C@@H]1CC[C@]2(C)[C@H](CC=C3[C@@H]4[C@@H](C)[C@H](C)CC[C@]4(C)CC[C@]32C)[C@@]1(C)CCC(=O)O`, the Activity in assay [1] amounted to 83.9%. The concentration for half-maximal inhibition (IC50) (against Prostaglandin E synthase; in assay [7]; in [8]) was over 10 µM in each case.

Consider `CC(C)=CCC[C@H](C(=O)O)[C@@H]1CC[C@]2(C)C3=CC[C@H]4C(C)(C)[C@H](O)CC[C@]4(C)[C@H]3CC[C@@]12C`, for which the Activity in [1] amounted to 29.6%; in [4], 69.6%. Further, the half-inhibitory concentration (IC50) was over 10 µM in [2], over 10 µM in assay [3] and 3 µM against Prostaglandin E synthase.

Take `CC(C)[C@@H]1CC[C@]2(C)[C@H](CC=C3[C@@H]4CC(C)(C)CC[C@]4(C)CC[C@]32C)[C@@]1(C)CCC(=O)O`: the Activity in assay [1] was 74.1%. In addition, the half-maximal inhibitory concentration (IC50) at Prostaglandin E synthase was over 10 µM.

Regarding `CC(=O)O[C@@H]1CC[C@]2(C)C3=C(CC[C@H]2C1(C)C)[C@@]1(C)CC[C@@H]([C@H](CCC=C(C)C)C(=O)O)[C@]1(C)CC3`, the Activity was found to be 36.8% in [1] and 63.2% in assay [4]. Moreover, the half-inhibitory concentration (IC50) in assay [2] was over 10 µM; in [3], over 10 µM; against Prostaglandin E synthase, 0.4 µM.

For `C=C(C)[C@@H]1CC[C@]2(C)CC[C@]3(C)[C@H](CC[C@@H]4[C@@]5(C)CC[C@H](O)[C@](C)(C(=O)O)[C@@H]5CC[C@]43C)[C@@H]12`, the Activity in [1] is 43.1%. The concentration for half-maximal inhibition (IC50) in the assay with SK-N-SH stood at 4.1 µM; in [5], 4.1 µM; in [6], 4.1 µM; at Prostaglandin E synthase, 8.5 µM.

With `CC(C)=CCC[C@H](C(=O)O)[C@H]1CC[C@]2(C)C3=C(CC[C@@]12C)[C@@]1(C)CCC(=O)C(C)(C)[C@H]1CC3` [BETA-ELEMONIC ACID], the results for the Activity in assay [1] and in assay [4] were 16.7% and 81.1%, respectively. Also, the half-maximal inhibitory concentration (IC50) in assay [2] was over 10 µM; in assay [3], over 10 µM; against Prostaglandin E synthase, 0.9 µM.

For `CC(=O)O[C@@H]1CC[C@]2(C)[C@H]3CC[C@@]4(C)[C@H]([C@H](CCC=C(C)C)C(=O)O)CC[C@]4(C)C3=CC[C@H]2C1(C)C`, in assay [1], the Activity amounted to 20.6%. In addition, the concentration for half-maximal inhibition (IC50) in [2] is over 10 µM; on Prostaglandin E synthase, 0.4 µM.

For the molecule `CC(C)[C@@H]1CC[C@]2(C)[C@H](CC=C3[C@@H]4[C@@H](C)[C@H](C)CC[C@]4(C)CC[C@]32C)[C@@]1(C)CCC(=O)O`, in assay [1], the Activity worked out at 92.4%. For the same molecule, at Prostaglandin E synthase, the IC50 is over 10 µM.

Consider `C=C(C)[C@@H]1CC[C@]2(CO)CC[C@]3(C)[C@H](CC[C@@H]4[C@@]5(C)CC[C@H](OC(C)=O)[C@](C)(C(=O)O)[C@@H]5CC[C@]43C)[C@@H]12`, for which the values for the Activity in assay [1] and in assay [4] were 31.1% and 90.7%, respectively. The IC50 in assay [2] was over 10 µM; in [3], over 10 µM; on Prostaglandin E synthase it was 0.9 µM.

In the case of `CC(C)=CCC[C@H](C(=O)O)[C@@H]1CC[C@]2(C)C3=C(CC[C@@]12C)[C@@]1(C)CC[C@H](O)C(C)(C)[C@@H]1CC3`, the Activity in assay [1] turned out to be 29.2%; in assay [4], 82.3%. For the same molecule, the IC50 was over 10 µM in assay [2], over 10 µM in [3] and 1.2 µM against Prostaglandin E synthase.

Usually IC50 stands for the concentration needed to halve the response being measured.
